According to PubChem BioAssay:
Results filed as inconclusive are left out.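 Rule for the calls, unless noted: active = inhibition over a set limit, the all-compound mean plus 3 SD, in both replicate runs; inconclusive = over that limit in just one replicate run; inactive = at or under that limit in both runs.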

Columns and labels:
[1] = OD615 S. cerevisiae growth inhibition, permissive medium, pilot counter-assay, permissive growth control for S. cerevisiae lifespan shortening project (AID 705;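 active = growth inhibition above 25% in both replicates, a cutoff set 3 SD above the mean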); conditions: OD615, 24 h, at 10 µM, hits give high values
Procedure, shortened: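 System: S. cerevisiae with engineered DeaD lifespan system. Medium: SC raffinose/galactose permissive medium. Doses: single compound dose of 10 µM, 0.25% DMSO final. Schedule: 24 h exposure, 30 °C. Measured by: OD615 turbidity read. Read-out: growth inhibition.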

[2] = Restrictive medium S. cerevisiae growth inhibition, OD615, pilot screen of yeast lifespan reduction project, restrictive growth control (AID 706;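 active = growth inhibition above a set limit, 3 SD over mean compound inhibition, in both replicates, cut at about 43% in these data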;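 note: modified DeaD lifespan yeast strain shifted to restrictive glucose medium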); conditions: OD615, 48 h, at 10 µM, hits give high values
Procedure, shortened: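 Assay system – genetically modified Saccharomyces cerevisiae, DeaD replicative lifespan assay strain · Medium – CSMM-D glucose medium · Doses – 10 µM compound, 0.25% DMSO · Times – 4 h pre-incubation, 48 h exposure at 30 °C · Signal – optical density at 615 nm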

[3] = viability gain of MRP-1-high H69AR cells under doxorubicin, pilot screen, MRP-1 activator project, CellTiter-Glo, duplicate (AID 807;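 active = viability increase at or above a cutoff of the median across tested compounds plus 3 SD, cut at about 8.5% in these data, passing the limit was not always enough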;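 note: compound pretreatment 18-22 h then 72 h combined with doxorubicin; 0% = doxorubicin alone and 100% = vehicle without doxorubicin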); conditions: H69AR viability with doxorubicin, CellTiter-Glo luminescence; at 10 µM; hits give high values
[4] = growth suppression of beta-catenin knockout HCT116, pilot screen, human colon tumor cells (AID 823;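 active = cell viability at or below a set limit in both duplicate runs, the limit being the all-compound median minus 4 SD, cut at about 23% in these data, passing the limit was not always enough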;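 note: 0% = wells killed by 20 µM Hyamine and 100% = untreated DMSO cell wells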); conditions: CellTiter-Glo, 60 h, at 10 µM, hits give low values
[5] = growth suppression of PTEN-deleted HCT116, pilot screen, cell-based, HCT116 clonal line, CellTiter-Glo (AID 824;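 active = viability at or below 27.92% in each of two runs, the all-compound median minus 4 SD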;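 note: 0% = 20 µM Hyamine control and 100% = vehicle cell control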); conditions: 60 h, at 10 µM, hits give low values
[6] = inhibitors of the yeast RAM network, pilot screen, dse1pr::URA3 reporter, 5-FOA selection (AID 869);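 note: 0% = DMSO wells with no growth and 100% = 10 µM 1-NA-PP1 with full growth; RAM network block rescues cells from 5-FOA so hits raise OD615 growth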; conditions: S. cerevisiae dse1pr::URA3 5-FOA growth, OD615, 2 d; at 10 µM; hits give high values; strain carries analog-sensitive mutant Cbk1 kinase
[7] = RAM signaling pathway blockade in yeast – S. cerevisiae, Pdr1DBD-CYC8 efflux-inhibited sensitized strain, primary screen (AID 1298;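 active = RAM network inhibition above 8.4% in each of two replicates, 3 SD over the compound average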;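 note: 0% = DMSO untreated cells without growth and 100% = 10 µM 1-NA-PP1 full growth; higher means more yeast growth rescued from 5-FOA killing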); conditions: S. cerevisiae cbk1-as DSE1-URA3 strain, 5-FOA growth OD615, 2 d; at 50 µM; hits give high values

Cc1ccc(-n2c3c(cc(C(=O)NCc4ccco4)c2=O)C(=O)CC(C)(C)C3)cc1
inactive: growth inhibition [1] -5.76% | growth inhibition [2] -4.77% | viability increase [3] -5.37% | viability [4] 83% | viability [5] 85.6% | inhibition [6] -0.235% | RAM network inhibition [7] 3.42%

CC1Cc2nc(SCC(=O)N3CCCC3)n(C)c(=O)c2S1 (stereo unspecified)
inactive: growth inhibition [1] -3.58% | growth inhibition [2] -13.8% | viability increase [3] -3.27% | viability [4] 98.2% | viability [5] 87.9% | inhibition [6] 1.17% | RAM network inhibition [7] 5.83%

O=C(NCc1ccc(Cl)c(Cl)c1)c1ccco1
inactive: growth inhibition [1] -5.02% | growth inhibition [2] -2.23% | viability increase [3] -3.58% | viability [4] 90.8% | viability [5] 84.9% | inhibition [6] 1.23% | RAM network inhibition [7] 3.74%

COc1cc(C(=O)Nc2nnc(C)s2)cc(OC)c1OC
inactive: growth inhibition [1] -12.2% | growth inhibition [2] -5.23% | viability increase [3] -2% | viability [4] 95.2% | viability [5] 82.3% | inhibition [6] 2.54% | RAM network inhibition [7] 2.16%

CCN1CCCC(NC(=O)c2scc3c2CCCC3)C1 (stereo unspecified)
inactive: growth inhibition [1] -8.03% | growth inhibition [2] -5.2% | viability increase [3] -2.12% | viability [4] 96.5% | viability [5] 95.1% | inhibition [6] 0.625% | RAM network inhibition [7] -0.09%

O=S(=O)(NCc1csc(-c2cccnc2)n1)c1cccs1
inactive: growth inhibition [1] 5.38% | growth inhibition [2] -1.74% | viability increase [3] -0.79% | viability [4] 98% | viability [5] 90% | inhibition [6] 1.69% | RAM network inhibition [7] 1.3%

Cc1ccc(/C(O)=C2/C(=O)C(=O)N(CCN3CCOCC3)C2c2cccnc2)cc1 (stereo unspecified)
inactive: growth inhibition [1] 6.32% | growth inhibition [2] 4.34% | viability increase [3] 0.49% | viability [4] 93.5% | viability [5] 102% | inhibition [6] -0.11% | RAM network inhibition [7] 0.7%

COC(=O)CN1C(=O)C(O)(CC(=O)c2ccc(Br)cc2)c2ccccc21 (stereo unspecified)
inactive: growth inhibition [1] 5.54% | growth inhibition [2] 11.5% | viability increase [3] -2.96% | viability [4] 92.4% | viability [5] 96.6% | inhibition [6] 0.785% | RAM network inhibition [7] 3.19%

CCCCCn1c(SCc2cccc(C)c2)nc2c1c(=O)[nH]c(=O)n2C
inactive: growth inhibition [1] -12.8% | growth inhibition [2] -18.8% | viability increase [3] -7.54% | viability [4] 70.1% | viability [5] 66.4% | inhibition [6] 1.67% | RAM network inhibition [7] 5.94%

CCOC(=O)c1cnn(CC2CCCCC2)c1N
inactive: growth inhibition [1] 0.805% | growth inhibition [2] 1.77% | viability increase [3] -0.78% | viability [4] 92.4% | viability [5] 94.4% | inhibition [6] 0.96% | RAM network inhibition [7] -0.52%

COc1ccc(C2(O)CCN(C(=O)Cc3cccnc3)CC2)cc1
inactive: growth inhibition [1] -20.4% | growth inhibition [2] -12% | viability increase [3] 1.04% | viability [4] 99.3% | viability [5] 94.7% | inhibition [6] 1.03% | RAM network inhibition [7] 1.03%

COc1ccc(C2SCC(C(=O)O)N2C(C)=O)cc1OC (stereo unspecified)
inactive: growth inhibition [1] 0.095% | growth inhibition [2] 1.78% | viability increase [3] 0.1% | viability [4] 96.5% | viability [5] 102% | inhibition [6] 1.33% | RAM network inhibition [7] 7.78%

CC(=O)Nc1sc(N)nc1-c1ccccc1
inactive: growth inhibition [1] -7.75% | growth inhibition [2] 16.2% | viability increase [3] 0.94% | viability [4] 88.7% | viability [5] 99.5% | inhibition [6] 0.055% | RAM network inhibition [7] 3.89%

N#CC1=C(SCc2ccccc2)NC(=O)CC1c1ccc(O)cc1 (stereo unspecified)
inactive: growth inhibition [1] -12.2% | growth inhibition [2] -15.2% | viability increase [3] -2.66% | viability [4] 98.2% | viability [5] 96.6% | inhibition [6] 0.67% | RAM network inhibition [7] 1.25%

COc1cccc(CN2C(=O)CCC2(C)C(=O)NC2CCCCC2)c1 (stereo unspecified)
inactive: growth inhibition [1] -6.64% | growth inhibition [2] 1.03% | viability increase [3] 0.54% | viability [4] 107% | viability [5] 100% | inhibition [6] -0.375% | RAM network inhibition [7] 0.22%

Cn1c(=O)c2c(nc(CN3CCOCC3)n2CCCO)n(C)c1=O
inactive: growth inhibition [1] -5.86% | growth inhibition [2] -3.44% | viability increase [3] -0.74% | viability [4] 102% | viability [5] 101% | inhibition [6] 1.76% | RAM network inhibition [7] 6.48%

O=C(Nc1nnc(-c2ccccc2)o1)c1nc2ccccc2s1
inactive: growth inhibition [1] -9.03% | growth inhibition [2] 10.3% | viability increase [3] -3.96% | viability [4] 93.8% | viability [5] 88.8% | inhibition [6] 1.39% | RAM network inhibition [7] 0.11%

COc1cccc(-c2nc(CS(=O)(=O)CC(=O)N3CCN(C4CCCCC4)CC3)c(C)o2)c1
inactive: growth inhibition [1] 1.34% | growth inhibition [2] -1.93% | viability increase [3] -2.59% | viability [4] 86.4% | viability [5] 100% | inhibition [6] 0.41% | RAM network inhibition [7] 3.35%

CCCC(=O)NC(C)c1nc2ccccc2n1C (stereo unspecified)
inactive: growth inhibition [1] -18.7% | growth inhibition [2] -2.34% | viability increase [3] 2.12% | viability [4] 101% | viability [5] 102% | inhibition [6] 1.45% | RAM network inhibition [7] 1.79%

CCOC(=O)c1c(CN(CC)CC)oc2cc(Br)c(O)cc12
inactive: growth inhibition [1] -0.115% | growth inhibition [2] 0.915% | viability increase [3] -3.81% | viability [4] 78.2% | viability [5] 81.6% | inhibition [6] -0.04% | RAM network inhibition [7] 3.43%

Cn1c(NC(=O)c2cccc(C(F)(F)F)c2)cc(=O)n(C)c1=O
inactive: growth inhibition [1] -16% | growth inhibition [2] -5.14% | viability increase [3] -2.74% | viability [4] 98.8% | viability [5] 94.5% | inhibition [6] 0.925% | RAM network inhibition [7] 1.89%

Cc1cccc(C)c1N1C(=O)c2ccccc2C1=O
inactive: growth inhibition [1] -6.34% | growth inhibition [2] -3.44% | viability increase [3] -1.87% | viability [4] 105% | viability [5] 92.7% | inhibition [6] 0.535% | RAM network inhibition [7] 2.47%

COC(=O)c1nc2cc(C)ccn2c1F
inactive: growth inhibition [1] 0.67% | growth inhibition [2] 0.595% | viability increase [3] -1.42% | viability [4] 105% | viability [5] 94.3% | inhibition [6] 2.7% | RAM network inhibition [7] 0.79%

Cc1c(Nc2nc3ccccc3nc2N2CCN(c3ccccc3)CC2)c(=O)n(-c2ccccc2)n1C
inactive: growth inhibition [1] -2.84% | growth inhibition [2] -9.73% | viability increase [3] -4.8% | viability [4] 69% | viability [5] 70.6% | inhibition [6] 0.73% | RAM network inhibition [7] 5.41%

C=CCSc1nc2c(c(=O)[nH]c(=O)n2C)n1Cc1ccc(C)cc1
inactive: growth inhibition [1] -12.1% | growth inhibition [2] -7.22% | viability increase [3] -3.38% | viability [4] 90.1% | viability [5] 86.4% | inhibition [6] 2.6% | RAM network inhibition [7] 7.02%

CCOC(=O)c1c(N)sc(C(N)=O)c1C
inactive: growth inhibition [1] -17.3% | growth inhibition [2] -8.77% | viability increase [3] -1.19% | viability [4] 95.3% | viability [5] 97.3% | inhibition [6] 1.25% | RAM network inhibition [7] 0.78%

COC(=O)C1C(=O)c2c([nH]c(C(=O)OC3CCCCC3)c2C)CC1C (stereo unspecified)
inactive: growth inhibition [1] -2.87% | growth inhibition [2] 2.14% | viability increase [3] 2.69% | viability [4] 107% | viability [5] 104% | inhibition [6] 0.105% | RAM network inhibition [7] 2.04%

CCN1CCN(CC(=O)Nc2ccc(C)cc2C)C(=O)C1=O
inactive: growth inhibition [1] 2.74% | growth inhibition [2] -6.08% | viability increase [3] -0.23% | viability [4] 98% | viability [5] 97% | inhibition [6] 1.74% | RAM network inhibition [7] -0.71%

CN1C(=O)NC(c2ccccc2)C2=C1CN(Cc1ccco1)C2=O (stereo unspecified)
inactive: growth inhibition [1] -6.95% | growth inhibition [2] -14.4% | viability increase [3] -2.48% | viability [4] 90.4% | viability [5] 89.7% | inhibition [6] 1.47% | RAM network inhibition [7] 3%

Cc1nn(C)c(C)c1NS(=O)(=O)c1ccccc1
inactive: growth inhibition [1] -9.1% | growth inhibition [2] -6.73% | viability increase [3] -0.34% | viability [4] 98% | viability [5] 88.4% | inhibition [6] 0.545% | RAM network inhibition [7] 6.15%

CC1=C(C)C(=O)N(CCC(=O)O)C1=O
inactive: growth inhibition [1] -12.6% | growth inhibition [2] -20.3% | viability increase [3] -1.09% | viability [4] 95.3% | viability [5] 93.8% | inhibition [6] 1.52% | RAM network inhibition [7] 3.32%

CCOC(=O)c1ccccc1NC(=O)CN(c1ccccc1OCC)S(C)(=O)=O
inactive: growth inhibition [1] 2.85% | growth inhibition [2] 1.95% | viability increase [3] -1.57% | viability [4] 96.4% | viability [5] 98% | inhibition [6] 1.1% | RAM network inhibition [7] 2.46%

COc1cccc(-n2c(Cc3cc(=O)[nH]c(=O)[nH]3)nnc2SCc2cccnc2)c1
inactive: growth inhibition [1] -7.23% | growth inhibition [2] -2.88% | viability increase [3] 0.52% | viability [4] 106% | viability [5] 102% | inhibition [6] 0% | RAM network inhibition [7] 0.9%
